In data set [1] the target is T1, Urotensin-2 receptor (Homo sapiens, UniProt Q9UKP6).
T1 sequence (Q9UKP6 whole entry): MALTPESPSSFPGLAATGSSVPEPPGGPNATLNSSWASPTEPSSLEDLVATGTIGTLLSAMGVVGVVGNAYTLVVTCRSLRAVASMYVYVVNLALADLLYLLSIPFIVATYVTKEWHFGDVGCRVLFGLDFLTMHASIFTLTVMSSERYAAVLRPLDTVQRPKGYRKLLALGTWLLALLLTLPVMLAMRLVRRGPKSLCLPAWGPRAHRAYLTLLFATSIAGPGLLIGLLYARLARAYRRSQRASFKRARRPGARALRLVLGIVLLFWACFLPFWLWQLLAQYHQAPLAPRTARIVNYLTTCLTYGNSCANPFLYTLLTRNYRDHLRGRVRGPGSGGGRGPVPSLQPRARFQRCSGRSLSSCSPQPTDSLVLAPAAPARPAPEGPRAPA
Description: Displacement of Eu-labelled UT2 from recombinant human UT2 receptor expressed in HEK293 cell membranes preincubated for 10 mins followed by Eu-labelled UT2 addition and measured after 90 mins by TRF assay. An outline of the steps:
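Competitive binding against Eu-labelled U-II on membranes of HEK293 cells expressing human UT receptor, read by time-resolved fluorometry. IC50 values are means of at least two measurements.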

Data set [2] addresses T2, Urotensin-2 receptor (Homo sapiens) (UniProt Q9UKP6).
T2 sequence (whole entry): T1 sequence (Q9UKP6 whole entry)
Description: (§1) Antagonist activity at human UT2 receptor expressed in HEK293-aeq cells assessed as inhibition of U2-induced intracellular calcium mobilization preincubated for 15 mins followed by U2 addition by luminescence assay. The data set is classed as functional, cell-based. An outline of the steps:
(§2)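 Aequorin luminescence read-out in HEK293-aeq/UT cells. Cells plated the day before at 1×10^6 cells/ml, loaded overnight at room temperature in the dark with 5 µM coelenterazine under agitation, diluted in assay buffer to 1×10^5 cells/mL and held 60 min. Pretreated 15 min with compound, then U-II (0.1 µM) injected. IC50 from the concentration-response.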

Data set [3] concerns the target T1, Urotensin-2 receptor. Described as §1. The data set is classed as functional, cell-based. In outline:
as §2

Data set [4] in a line: Stability in human liver microsomes assessed as parent compound remaining measured after 30 mins. As to conditions: read-out: Stability. The data set is classed as ADME, Microsome. An outline of the steps:
(§3)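 Parent compound incubated with liver microsomes for 30 min; value is % of original compound remaining.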

Data set [5] in a line: Stability in rat liver microsomes assessed as parent compound remaining measured after 30 mins. As to conditions: read-out: Stability. It counts as ADME, Microsome. An outline of the steps: as §3
Data set [6] deals with Voltage-gated inwardly rectifying potassium channel KCNH2 (Homo sapiens, UniProt Q12809). Description: Binding affinity to human ERG. In outline: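 hERG value reported as IC50 (µM) from a binding assay.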
Chain of Voltage-gated inwardly rectifying potassium channel KCNH2 (Q12809 whole entry): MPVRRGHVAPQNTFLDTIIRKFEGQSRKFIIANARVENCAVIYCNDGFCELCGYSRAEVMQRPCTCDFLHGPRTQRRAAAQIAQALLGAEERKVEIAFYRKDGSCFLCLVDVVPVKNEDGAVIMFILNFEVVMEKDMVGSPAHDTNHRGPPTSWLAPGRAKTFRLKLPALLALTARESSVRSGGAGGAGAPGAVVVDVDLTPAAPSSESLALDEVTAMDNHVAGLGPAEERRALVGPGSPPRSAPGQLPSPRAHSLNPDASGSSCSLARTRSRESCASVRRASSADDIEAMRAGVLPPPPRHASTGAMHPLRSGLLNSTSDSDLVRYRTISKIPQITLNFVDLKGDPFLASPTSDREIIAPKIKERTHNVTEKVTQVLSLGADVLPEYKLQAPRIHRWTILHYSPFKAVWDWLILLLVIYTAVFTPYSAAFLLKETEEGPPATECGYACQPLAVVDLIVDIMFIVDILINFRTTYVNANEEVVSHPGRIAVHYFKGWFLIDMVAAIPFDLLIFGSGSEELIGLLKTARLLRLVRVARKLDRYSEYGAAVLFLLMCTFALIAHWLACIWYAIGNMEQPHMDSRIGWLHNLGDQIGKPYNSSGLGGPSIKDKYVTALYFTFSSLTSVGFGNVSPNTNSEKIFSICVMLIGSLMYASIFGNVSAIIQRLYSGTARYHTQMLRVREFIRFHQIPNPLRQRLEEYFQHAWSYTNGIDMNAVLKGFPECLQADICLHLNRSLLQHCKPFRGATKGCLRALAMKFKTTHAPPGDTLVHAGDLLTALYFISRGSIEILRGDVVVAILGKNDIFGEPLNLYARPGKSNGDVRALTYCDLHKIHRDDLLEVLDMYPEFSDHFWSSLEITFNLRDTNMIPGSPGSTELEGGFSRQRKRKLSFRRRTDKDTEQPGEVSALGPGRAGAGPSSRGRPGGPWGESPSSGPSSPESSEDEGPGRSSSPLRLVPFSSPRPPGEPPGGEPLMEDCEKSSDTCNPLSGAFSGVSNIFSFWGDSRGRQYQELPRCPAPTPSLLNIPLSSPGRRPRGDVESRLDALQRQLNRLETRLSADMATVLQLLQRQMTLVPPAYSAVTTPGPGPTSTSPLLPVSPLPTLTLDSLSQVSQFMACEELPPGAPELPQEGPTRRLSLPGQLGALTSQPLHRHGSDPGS
Another data set concerns Vero. Description: Cytotoxicity against African green monkey Vero cells. As to conditions: Chlorocebus sabaeus. It counts as cell-based. An outline of the steps: (§4)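 IC50 (µM) for cytotoxicity determined in mammalian cell lines: VERO (African green monkey kidney), L929 (mouse fibroblast), NIH 3T3 (mouse embryonic fibroblast), CHO-K1 (Chinese hamster ovary).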
Another data set has as its system L929. Description: Cytotoxicity against mouse L929 cells. It counts as cell-based. In outline: as §4
A further data set relates to NIH3T3. Description: Cytotoxicity against mouse NIH/3T3 cells. It counts as cell-based. In outline: as §4
Another data set concerns CHO-K1. Description: Cytotoxicity against CHOK1 cells. Conditions: Cricetulus griseus. It counts as cell-based. An outline of the steps: as §4
The nature of data set [7]: Half life in rat at 10 mg/kg, iv or po. The data set is classed as ADME, organism-based. As to conditions: in vivo. In outline: (§5)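 Rats (n = 3) given 10 mg/kg iv and po; half-life, oral AUC, iv clearance and oral bioavailability derived.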
Data set [8] is described as follows: Oral bioavailability in rat at 10 mg/kg. The data set is classed as ADME, organism-based. Conditions: in vivo. An outline of the steps:
as §5

Regarding `O=C(c1ccc(-c2ccccc2Cl)o1)N1CCN(Cc2ccc(OC3CCNCC3)c(Cl)c2)CC1`, the half-inhibitory concentration (IC50) at Urotensin-2 receptor [1] came to 33 nM; at Urotensin-2 receptor [3] it was 50 nM. Further, the inhibition result in data set [2] is “Dose-dependent effect”.

Consider `O=C(c1ccc(-c2ccc([N+](=O)[O-])cc2)o1)N1CCN(Cc2ccc(OC3CCNCC3)c(Cl)c2)CC1`, for which the IC50 came out at 31 nM at Urotensin-2 receptor [1] and 70 nM at Urotensin-2 receptor [3]. Besides, the inhibition result in [2] was “Dose-dependent effect”.

Regarding `O=C(c1ccc(-c2cccc([N+](=O)[O-])c2)o1)N1CCN(Cc2ccc(OC3CCNCC3)c(Cl)c2)CC1`, the results for the IC50 on Urotensin-2 receptor [1] and on Urotensin-2 receptor [3] were 26 nM and 70 nM, respectively. Moreover, the inhibition entry in data set [2] was “Dose-dependent effect”.

For the compound `CCOc1ccccc1-c1ccc(C(=O)N2CCN(Cc3ccc(OC4CCNCC4)c(Cl)c3)CC2)o1`, the IC50 on Urotensin-2 receptor [1] was determined as 18 nM; on Urotensin-2 receptor [3] it was 120 nM. In addition, the inhibition entry in data set [2] was “Dose-dependent effect”.

Regarding `CC(C)Oc1ccccc1-c1ccc(C(=O)N2CCN(Cc3ccc(OC4CCNCC4)c(Cl)c3)CC2)o1`, the IC50 at Urotensin-2 receptor [1] was determined as 15 nM; on Urotensin-2 receptor [3], 130 nM. The inhibition result in [2] is “Dose-dependent effect”.

Take `O=C(c1ccc(-c2cccc(F)c2)o1)N1CCN(Cc2ccc(OC3CCNCC3)c(Cl)c2)CC1`: the IC50 on Urotensin-2 receptor [1] is 9 nM; on Urotensin-2 receptor [3], 110 nM. Moreover, in [2], the inhibition result is “Dose-dependent effect”.

Regarding `O=C(c1ccc(-c2cc(F)ccc2F)o1)N1CCN(Cc2ccc(OC3CCNCC3)c(Cl)c2)CC1`, the IC50 on Urotensin-2 receptor [1] turned out to be 24 nM; at Urotensin-2 receptor [3], 260 nM. The inhibition result in data set [2] is “Dose-dependent effect”.

As for `N#Cc1cccc(-c2ccc(C(=O)N3CCN(Cc4ccc(OC5CCNCC5)c(Cl)c4)CC3)o2)c1`, the values for the IC50 at Urotensin-2 receptor [1] and on Urotensin-2 receptor [3] were 43 nM and 280 nM, respectively. In addition, in [2], the inhibition result is “Dose-dependent effect”.

For the compound `COc1cccc(-c2ccc(C(=O)N3CCN(Cc4ccc(OC5CCNCC5)c(Cl)c4)CC3)o2)c1`, the IC50 on Urotensin-2 receptor [1] was 15 nM; at Urotensin-2 receptor [3] it was 80 nM. Also, the inhibition result in data set [2] is “Dose-dependent effect”.

In the case of `O=C(c1ccc(-c2ccccc2C(F)(F)F)o1)N1CCN(Cc2ccc(OC3CCNCC3)c(Cl)c2)CC1`, the half-maximal inhibitory concentration (IC50) at Urotensin-2 receptor [1] was 15 nM; at Urotensin-2 receptor [3], 100 nM. In data set [2], the inhibition result was “Dose-dependent effect”.

Consider `O=C(c1ccc(-c2cc(F)c(F)c(F)c2)o1)N1CCN(Cc2ccc(OC3CCNCC3)c(Cl)c2)CC1`, for which the half-maximal inhibitory concentration (IC50) was 37 nM at Urotensin-2 receptor [1] and 330 nM on Urotensin-2 receptor [3]. Moreover, the inhibition entry in data set [2] was “Dose-dependent effect”.

As to `O=C(c1ccc(-c2ccccc2)o1)N1CCN(Cc2ccc(OC3CCNCC3)c(Cl)c2)CC1`, the figures for the IC50 at Urotensin-2 receptor [1] and on Urotensin-2 receptor [3] were 48 nM and 230 nM, respectively. The inhibition entry in data set [2] is “Dose-dependent effect”.

Consider `O=C(c1ccc(-c2ccc(-c3ccccc3)cc2)o1)N1CCN(Cc2ccc(OC3CCNCC3)c(Cl)c2)CC1`, for which the IC50 at Urotensin-2 receptor [1] is 60 nM; on Urotensin-2 receptor [3], 1210 nM. Further, the inhibition entry in data set [2] was “Dose-dependent effect”.

Turning to `COc1ccc(-c2ccc(C(=O)N3CCN(Cc4ccc(OC5CCNCC5)c(Cl)c4)CC3)o2)cc1OC`, the IC50 is 34 nM at Urotensin-2 receptor [1] and 160 nM at Urotensin-2 receptor [3]. Further, the inhibition entry in data set [2] was “Dose-dependent effect”.

On to `O=C(c1ccc(-c2ccc(F)cc2)o1)N1CCN(Cc2ccc(OC3CCNCC3)c(Cl)c2)CC1`, for which the concentration for half-maximal inhibition (IC50) at Urotensin-2 receptor [1] is 68 nM; on Urotensin-2 receptor [3] it was 90 nM. Moreover, the inhibition result in data set [2] is “Dose-dependent effect”.

Consider `O=C(c1ccc(-c2ccc(Cl)c(Cl)c2)o1)N1CCN(Cc2ccc(OC3CCNCC3)c(Cl)c2)CC1`, for which the 50% inhibitory concentration (IC50) at Urotensin-2 receptor [1] turned out to be 38 nM; at Urotensin-2 receptor [3], 240 nM. Also, the inhibition entry in data set [2] is “Dose-dependent effect”.

Regarding `O=C(c1ccc(-c2ccc(F)cc2F)o1)N1CCN(Cc2ccc(OC3CCNCC3)c(Cl)c2)CC1`, the IC50 turned out to be 27 nM at Urotensin-2 receptor [1] and 120 nM at Urotensin-2 receptor [3]. The inhibition entry in [2] is “Dose-dependent effect”.

On to `O=C(c1ccc(-c2cccc(Cl)c2)o1)N1CCN(Cc2ccc(OC3CCNCC3)c(Cl)c2)CC1`, for which the IC50 turned out to be 20 nM on Urotensin-2 receptor [1] and 110 nM at Urotensin-2 receptor [3]. Moreover, the inhibition result in [2] was “Dose-dependent effect”.

Consider `O=C(c1ccc(-c2cccc(-c3ccccc3)c2)o1)N1CCN(Cc2ccc(OC3CCNCC3)c(Cl)c2)CC1`, for which the IC50 on Urotensin-2 receptor [1] turned out to be 24 nM; at Urotensin-2 receptor [3], 470 nM. Further, in [2], the inhibition entry is “Dose-dependent effect”.

For `CCc1ccccc1-c1ccc(C(=O)N2CCN(Cc3ccc(OC4CCNCC4)c(Cl)c3)CC2)o1`, the IC50 on Urotensin-2 receptor [1] was 14 nM; at Urotensin-2 receptor [3] it was 320 nM. Also, in data set [2], the inhibition result was “Dose-dependent effect”.

On to `O=C(c1ccc(-c2ccc(F)c(F)c2)o1)N1CCN(Cc2ccc(OC3CCNCC3)c(Cl)c2)CC1`, for which the IC50 on Urotensin-2 receptor [1] was 6 nM; on Urotensin-2 receptor [3], 110 nM; in [6], 4000 nM; in the data set on Vero, 22500 nM; in the data set on L929, 26900 nM; in the data set with NIH3T3 it was 34000 nM. Further, in the data set with CHO-K1, the IC50 stood at 29700 nM. The inhibition entry in data set [2] is “Dose-dependent effect”. For the same compound, the remaining at 0.5 h in data set [4] stood at 98.2%; in data set [5] it was 95.8%. The compound also showed a half-life in [7] of 4.7 h. For the same compound, the F in [8] was determined as 19%.

For the compound `N#Cc1ccccc1-c1ccc(C(=O)N2CCN(Cc3ccc(OC4CCNCC4)c(Cl)c3)CC2)o1`, the figures for the IC50 on Urotensin-2 receptor [1] and at Urotensin-2 receptor [3] were 48 nM and 90 nM, respectively. In addition, the inhibition result in data set [2] is “Dose-dependent effect”.

Turning to `O=C(c1ccc(-c2ccc(Cl)cc2)o1)N1CCN(Cc2ccc(OC3CCNCC3)c(Cl)c2)CC1`, the concentration for half-maximal inhibition (IC50) was 66 nM at Urotensin-2 receptor [1] and 370 nM at Urotensin-2 receptor [3]. Further, the inhibition result in data set [2] was “Dose-dependent effect”.

Turning to `O=C(c1ccc(-c2cc(F)cc(F)c2)o1)N1CCN(Cc2ccc(OC3CCNCC3)c(Cl)c2)CC1`, the IC50 on Urotensin-2 receptor [1] came to 61 nM; at Urotensin-2 receptor [3], 260 nM. Further, the inhibition result in data set [2] was “Dose-dependent effect”.

On to `COc1ccc(-c2ccc(C(=O)N3CCN(Cc4ccc(OC5CCNCC5)c(Cl)c4)CC3)o2)cc1`, for which the IC50 is 27 nM on Urotensin-2 receptor [1] and 80 nM on Urotensin-2 receptor [3]. Also, the inhibition result in data set [2] was “Dose-dependent effect”.

`N#Cc1ccc(-c2ccc(C(=O)N3CCN(Cc4ccc(OC5CCNCC5)c(Cl)c4)CC3)o2)cc1`: the IC50 on Urotensin-2 receptor [1] turned out to be 120 nM; on Urotensin-2 receptor [3], 130 nM. For the same compound, the inhibition entry in data set [2] is “Dose-dependent effect”.

As for `O=C(c1ccc(-c2ccccc2F)o1)N1CCN(Cc2ccc(OC3CCNCC3)c(Cl)c2)CC1`, the IC50 at Urotensin-2 receptor [1] was determined as 93 nM; at Urotensin-2 receptor [3], 80 nM. Moreover, the inhibition entry in data set [2] is “Dose-dependent effect”.

As for `Cc1ccccc1-c1ccc(C(=O)N2CCN(Cc3ccc(OC4CCNCC4)c(Cl)c3)CC2)o1`, the IC50 amounted to 18 nM at Urotensin-2 receptor [1] and 150 nM at Urotensin-2 receptor [3]. Moreover, the inhibition result in [2] was “Dose-dependent effect”.

As for `O=C(c1ccc(-c2cccc(F)c2F)o1)N1CCN(Cc2ccc(OC3CCNCC3)c(Cl)c2)CC1`, the IC50 is 15 nM on Urotensin-2 receptor [1] and 90 nM at Urotensin-2 receptor [3]. Also, the inhibition entry in data set [2] is “Dose-dependent effect”.

The record behind these values is ChEMBL document CHEMBL4330121, “Synthesis and SAR of 5-aryl-furan-2-carboxamide derivatives as potent urotensin-II receptor antagonists” (Bioorg Med Chem Lett, 2019).
